Reference: publication PMC2532710 (Nucleic Acids Research, 2008)
pIC50: −log10 of the molar value.

Tests used:
[1] = tested on: fork substrate with only the leading strand; assay: 2-AP fluorescence quenching, leading strand fork; assay type: binding
Procedure, shortened: (§1)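 Substrates were annealed from oligos (boiled 5 min, slow-cooled), gel-purified on native 12% PAGE and quantified spectrophotometrically. After ≥10 min equilibration, emission was read at 330–430 nm (excitation 315 nm). Adenine-substituted spectra were subtracted, and fold decrease at 370 nm was taken versus no peptide.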

[2] = tested on: RecG binding to HJ substrate; details: cited from earlier work
human RAD54 protein = details: cited from earlier work
[3] = tested on: RecG binding to HJ substrate; assay: RecG/; design: species or system Escherichia coli
[4] = tested on: fork substrate with only the lagging strand; assay: 2-AP fluorescence quenching, lagging strand fork; assay type: binding
Procedure, shortened: as §1

HJ substrate = assay: dissociation from HJ; assay type: binding
RecG helicase = details: cited from earlier work
[5] = tested on: replication fork substrates; details: ref K. Kepple, Ph.D. Thesis, 2006; cited from earlier work
RuvABC complex = details: cited from earlier work
linear dsDNA = details: cited from earlier work
Lagging strand fork = assay: 2-AP titration Kd, lagging strand fork; assay type: binding; details: Kd ratio, n = 1
Procedure, shortened: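 Each substrate carried 2-AP at strand 4, position 2 and was used at 0.1 μM in 20 mM Tris-HCl pH 7.8, 25 mM NaCl, 1 mM EDTA, 1.6% DMSO at 24°C. Peptide dimer added in 2-fold steps from 0.003125 μM, 3 min each. Excitation 315 nm, emission 330–430 nm. Adenine background subtracted, 365–375 nm averaged. Fc fitted by least squares to pooled 2–3 dilution series. Value given as Kd relative to HJ Kd.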

[6] = tested on: central thymine bases of HJ; details: bound to HJ; cited from earlier work
[7] = tested on: 1AP1 oligonucleotide alone (ssDNA); assay: 2-AP fluorescence quenching, single oligonucleotide; assay type: binding

(WRWYCR)2 (disulfide)
fold decrease in 2-AP fluorescence at 370 nm ([1]; Lead-1AP1 (central base), 1.6 μM dimer, 8:1): 1.3 fold | fold decrease in 2-AP fluorescence at 370 nm ([1]; Lead-4AP1 (central base), 0.05 μM dimer, 0.25:1): 1.0 fold | fold decrease in 2-AP fluorescence at 370 nm ([1]; Lead-4AP1 (central base), 0.8 μM dimer, 4:1): 1.3 fold | fold decrease in 2-AP fluorescence at 370 nm ([1]; Lead-4AP1 (central base), 1.6 μM dimer, 8:1): 1.7 fold | 2-AP quenching ([1]; Lead-4AP1, Lead-4AP2 and Lead-4AP3): all quenched by the peptide | fold decrease in 2-AP fluorescence at 370 nm ([1]; Lead-4AP2 (central base), 0.05 μM dimer, 0.25:1): 1.0 fold | fold decrease in 2-AP fluorescence at 370 nm ([1]; Lead-4AP2 (central base), 0.8 μM dimer, 4:1): 1.2 fold | fold decrease in 2-AP fluorescence at 370 nm ([1]; Lead-4AP3, 0.05 μM dimer, 0.25:1): 1.0 fold | fold decrease in 2-AP fluorescence at 370 nm ([1]; Lead-4AP3, 0.8 μM dimer, 4:1): 1.2 fold | fold decrease in 2-AP fluorescence at 370 nm ([1]; Lead-4AP4, 0.2 μM dimer, 1:1): 1.0 fold | fold decrease in 2-AP fluorescence at 370 nm ([1]; Lead-4AP4, 1.6 μM dimer, 8:1): 1.2 fold | 2-AP quenching ([1]; Lead-4AP4 and Lead-1AP1): less sensitive | complexes formed when peptide and RecG are added together to HJ [2]: mostly peptide–HJ complexes | inhibition of D-loop unwinding activity (human RAD54 protein): inhibit the D-loop unwinding activity | mechanism of inhibition of RecG [3]: competitive mechanism | inhibition of RecG binding to HJ ([3]; 0.02 μM RecG, 0.025 μM peptide dimer, 2 nM HJ): strongly inhibited | inhibition of RecG binding to HJ ([3]; 0.02 μM RecG, 0.1 μM peptide, 2 nM HJ): almost completely inhibited | inhibition of RecG binding to HJ ([3]; 0.2 μM RecG, 0.025 μM peptide): only weak inhibition | inhibition of RecG–DNA complexes, order of addition ([3]; data not shown, Saha and Segall, unpublished data): occurs whether the peptide is added to DNA 10 min before or after RecG | fold decrease in 2-AP fluorescence at 370 nm ([4]; Lag-1AP1 (central base), 0.05 μM dimer, 0.25:1): 1.0 fold | fold decrease in 2-AP fluorescence at 370 nm ([4]; Lag-1AP1 (central base), 0.2 μM dimer, 1:1): 1.0 fold | fold decrease in 2-AP fluorescence at 370 nm ([4]; Lag-1AP1 (central base), 0.8 μM dimer, 4:1): 1.3 fold | fold decrease in 2-AP fluorescence at 370 nm ([4]; Lag-1AP1 (central base), 1.6 μM dimer, 8:1): 2.0 fold | 2-AP quenching ([4]; Lag-1AP1, 4- and 8-fold molar excess): quenched | 2-AP quenching ([4]; Lag-3AP2): only very weak quenching | fold decrease in 2-AP fluorescence at 370 nm ([4]; Lag-3AP2, 0.05 μM dimer, 0.25:1): 1.0 fold | fold decrease in 2-AP fluorescence at 370 nm ([4]; Lag-3AP2, 0.2 μM dimer, 1:1): 1.0 fold | fold decrease in 2-AP fluorescence at 370 nm ([4]; Lag-4AP1 (central base), 0.05 μM dimer, 0.25:1): 1.0 fold | fold decrease in 2-AP fluorescence at 370 nm ([4]; Lag-4AP1 (central base), 0.8 μM dimer, 4:1): 1.3 fold | fold decrease in 2-AP fluorescence at 370 nm ([4]; Lag-4AP1 (central base), 1.6 μM dimer, 8:1): 1.9 fold | 2-AP quenching ([4]; Lag-4AP1 and Lag-4AP2): quenched strongly | fold decrease in 2-AP fluorescence at 370 nm ([4]; Lag-4AP2 (central base), 0.05 μM dimer, 0.25:1): 1.0 fold | fold decrease in 2-AP fluorescence at 370 nm ([4]; Lag-4AP2 (central base), 0.8 μM dimer, 4:1): 1.3 fold | fold decrease in 2-AP fluorescence at 370 nm ([4]; Lag-4AP2 (central base), 1.6 μM dimer, 8:1): 1.6 fold | fold decrease in 2-AP fluorescence at 370 nm ([4]; Lag-4AP3, 0.05 μM dimer, 0.25:1): 1.0 fold | fold decrease in 2-AP fluorescence at 370 nm ([4]; Lag-4AP3, 0.2 μM dimer, 1:1): 1.0 fold | fold decrease in 2-AP fluorescence at 370 nm ([4]; Lag-4AP3, 0.8 μM dimer, 4:1): 1.2 fold | fold decrease in 2-AP fluorescence at 370 nm ([4]; Lag-4AP3, 1.6 μM dimer, 8:1): 1.3 fold | 2-AP quenching ([4]; Lag-4AP3 and Lag-4AP4): quenched relatively weakly | fold decrease in 2-AP fluorescence at 370 nm ([4]; Lag-4AP4, 0.05 μM dimer, 0.25:1): 1.0 fold | fold decrease in 2-AP fluorescence at 370 nm ([4]; Lag-4AP4, 0.2 μM dimer, 1:1): 1.0 fold | fold decrease in 2-AP fluorescence at 370 nm ([4]; Lag-4AP4, 1.6 μM dimer, 8:1): 1.0 fold | time for half of bound peptide to dissociate (HJ substrate; 0.015 μM (WRWYCR)2, 1 nM labeled HJ, 0.2 μM unlabeled HJ (200X), 4°C): More than an hour | dissociation slower than RecG (HJ substrate; peptide vs RecG, from HJ): about 2 X | inhibition of unwinding of branched DNA substrates by RecG (RecG helicase): inhibit unwinding of branched DNA substrates | inhibition of RecG by fork type (RecG helicase; fork with only lagging vs only leading strand): inhibits RecG most on a fork substrate with only the lagging strand and least on a fork substrate with only the leading strand | binding to replication forks by band shift [5]: unable to detect binding | inhibition of HJ resolution by RuvABC (RuvABC complex): inhibit | pIC50 (RuvABC complex; read-out: IC50, RuvABC): ~7.30 | interaction with linear dsDNA (linear dsDNA): not with linear dsDNA | binding to dsDNA (linear dsDNA; high concentrations): binds to dsDNA nonspecifically at high concentrations | Fold reduced versus HJ (Lagging strand fork): 5.5 | increase in KMnO4 sensitivity of central thymine bases [6]: ~2 fold | 2-AP quenching ([7]; 8-fold molar excess of peptide, data not shown): no significant quenching | 2-AP quenching ([7]; 16-fold peptide excess): Quenching begins | 2-AP quenching ([7]; 32-fold excess): increases
